Laboratory results from ChEMBL document CHEMBL4513216, “Probing the Open Global Health Chemical Diversity Library for Multistage-Active Starting Points for Next-Generation Antimalarials” (ACS Infect Dis, 2020).

Assay: Toxicity liver stage against HepG2, at 10uM
Type: cell-based
Design: test concentration 10 uM, cell line HepG2-A16-CD81EGFP
Conditions: human, HepG2-A16-CD81EGFP cells; read-out: INHIBITION
Outline: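 Uninfected HepG2-A16-CD81EGFP cells, 3 × 10^3 per well, 1536-well, plated on prespotted compound at 10 μM final, parasite-free screening media added to match infected plates; puromycin 10 μM positive, DMSO 0.5% negative; run in parallel with 48 h PbLuc assay at 37 °C, 5% CO2; viability by CellTiter-Glo luminescence, normalized to controls.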

Row | SMILES | cytotoxicity at 10 µM [%]
1 | CSCC[C@H](NC(=O)CCn1ccc2c(Br)cccc21)C(=O)O | 0.633
2 | CC(C)CCNC(=O)CNC(=O)N1CCc2c([nH]c3ccc(Cl)cc23)C1 | 6.73
3 | C[C@@H](O)CNC(=O)CCc1nc2cccnc2[nH]1 | -6.9
4 | CN(C)CC(=O)N1CC2(CCN(Cc3ccccc3)C2)C1 | 5.62
5 | CS(=O)(=O)N1CCCc2sc(C(=O)NC3CC3)nc21 | -143
6 | COCCC1COC2(CCN(C(=O)C3CCCCC3)CC2)C1 (stereo not drawn) | 7.4
7 | O=S(=O)(C1CC1)N1CCO[C@H]2[C@H](OCC3CC3)CC[C@@H]21 | 5.61
8 | CCOCC1CN(C(=O)c2ccnnc2)Cc2cnn(C)c21 (stereo not drawn) | 7.07
9 | CCOCC1CN(C(=O)c2cccnc2)Cc2cnn(C)c21 (stereo not drawn) | -1.28
10 | CNC(=O)N1CC[C@@H]2CN(Cc3cccc(Cl)c3)S(=O)(=O)[C@@H]2CC1 | 0.748
11 | CC(=O)N1CCN(C(=O)NC(C)C)CC2(CNC(=O)C2)C1 (stereo not drawn) | -1.63
12 | CNC(=O)CS(=O)(=O)C1CCN(S(=O)(=O)c2c(F)cccc2F)CC1 | -22
13 | COCCN1C(=O)CC(N2CCN(c3ccc(F)cc3)CC2)C1=O (stereo not drawn) | -9.26
14 | CC1CCCCN1C(=O)COCc1nc(-c2ccncc2)no1 (stereo not drawn) | 1.79
15 | CN(C1CCCN(c2ccccn2)C1)S(C)(=O)=O (stereo not drawn) | 1.07
16 | O=C(NCCNC1CCCCC1)c1cccs1 | -12.7
17 | CCS(=O)(=O)N1C[C@H]2CC[C@](O)(c3ccc(C)cc3)[C@H]2C1 | -23.2
18 | CN(C(=O)c1ccon1)[C@@H]1CCC[C@@H](Oc2ccccc2)[C@@H]1O | -17.5
19 | C[C@@H]1C[C@H](C(F)(F)F)n2nc(C3CCN(S(=O)(=O)N(C)C)CC3)cc2N1 | -17.9
20 | Cc1cc(CCC(N)=O)cc(C2CCCN2Cc2ccnn2C)n1 (stereo not drawn) | -19.8
21 | CN(Cc1ccccn1)C(=O)Nc1cc(C(F)(F)F)c[nH]c1=O | 8.36
22 | CCC(NC(=O)NC1CCN(S(C)(=O)=O)CC1)c1cccs1 (stereo not drawn) | -11.6

Row | SMILES | cytotoxicity at 10 µM [%]
23 | CC(NS(=O)(=O)N(C)C(C)C)C(=O)N(C)C (stereo not drawn) | 7.95
24 | CCN(Cc1cccnc1)C1CCN(c2ccccc2)C1=O (stereo not drawn) | -0.483
25 | Cc1n[nH]c(C)c1CNCC(O)c1ccc(F)c(F)c1 (stereo not drawn) | 4.32
26 | O=C(Cc1ccc(Br)s1)NCC(=O)Nc1cn[nH]c1 | 2.06
27 | O=C(CN1CCN(c2ncnc3cccc(F)c23)CC1)N1CCCC1 | 3.65
28 | CC1(NC(=O)CNC(=O)C(C)(C)C)CCc2ccccc2C1 (stereo not drawn) | -3.67
29 | Cc1n[nH]c(C)c1CCC(=O)NC1CCCN(c2ccccc2F)C1 (stereo not drawn) | -13.7
30 | CC(C)CN1CC(C(=O)NCCc2ccc(OC(F)F)cc2)CC1=O (stereo not drawn) | 5.04
31 | CC1CN(C(=O)NCc2cnn(-c3ccc(F)cc3F)c2)CCO1 (stereo not drawn) | 2.18
32 | Cc1n[nH]c(C)c1NC(=O)CN1CCc2c(nc(C(C)C)n2C)C1 | -5.68
33 | COc1ccc(C(=O)NS(=O)(=O)c2cncc(Br)c2)cc1 | -1.91
34 | Cc1cc(CNC(=O)NC(C)c2ccccc2)no1 (stereo not drawn) | 10.4
35 | COCCNC(=O)NC(C)COc1ccc(F)cc1F (stereo not drawn) | 4.14
36 | CC(C)(C)Cc1noc2ncc(C(=O)N3CCCSCC3)cc12 | -20.5
37 | C[S+]([O-])CCNCc1ccc(OCc2cscn2)cc1 (stereo not drawn) | -138
38 | Cc1ccc(-n2ccnc2)c(C(=O)NCCOCC2CCCO2)c1 (stereo not drawn) | -139
39 | COc1ccc(C)cc1-c1csc(Cn2ccc(=O)[nH]c2=O)n1 | 4.16
40 | CC(NC(=O)CCc1cccc(OC2CCCC2)c1)c1nncn1C (stereo not drawn) | 7.2
41 | Cc1ccc(S(=O)(=O)CCC(=O)NCc2nnc3n2CCC3)cc1 | 3.55
42 | Cc1ncccc1C(=O)Nc1cccc(OCC(F)F)n1 | -7.79
43 | O=C(CCc1nc(C2CC2)no1)c1ccc(F)c(F)c1 | 0.923
44 | CCN(CC1CCOC1)C(=O)c1ccn(-c2ccc(OC)cc2)n1 (stereo not drawn) | -4.19

Row | SMILES | cytotoxicity at 10 µM [%]
45 | CCn1c(CN(C)Cc2cnc(C)s2)nc2cc(F)ccc21 | -31.9
46 | CC(C)N(CC(N)=O)Cc1cccc(C(F)(F)F)c1 | 0.292
47 | O=C(CCc1ccco1)Nc1cccc(S(=O)(=O)C(F)F)c1 | -42.5
48 | CCCS(=O)(=O)NCCc1ncc(C)s1 | -9.31
49 | CC(NC(=O)C1=NN(C)C(=O)CC1)c1ccc(F)cc1F (stereo not drawn) | -4.4
50 | O=C(NCc1n[nH]c2c1CCCCC2)c1cnn2c1CCCC2 | 13.6
51 | NC(=O)[C@H]1CCCN1C(=O)c1csc(-c2ccc(C(F)(F)F)cc2)n1 | -0.187
52 | CCc1ccc(CN(Cc2ccccc2)CC(C)CO)nc1 (stereo not drawn) | 9.11
53 | CN1CCN2CCN(C(=O)c3cnn4cc(CCO)cnc34)CC2C1 (stereo not drawn) | 7.04
54 | Cc1ccc(CN2CCNC(C(=O)NC3CC3)C2)cc1C (stereo not drawn) | -3.41
55 | COCC1(C(=O)N2CCC(c3nccn3CC3CC3)CC2)CCC1 | 4.5
56 | CC(C)NC(=O)[C@@H]1C[C@@H](N)CN1C(=O)CCSCc1ccccc1 | 0.719
57 | Nc1nccc(N2C[C@@H](CN3CCCCC3)[C@@H](CO)C2)n1 | -2.16
58 | Cc1cc(NCc2cc3n(n2)CCCN(C(=O)C2CCC2)C3)ncn1 | -136
59 | COCCn1c(CN2CCCCO2)cnc1S(=O)(=O)CC1CCCCC1 | -6.58
60 | CN1C[C@@H](n2cnc(-c3ccccc3)c2-c2ncc[nH]2)C[C@H]1C(=O)O | -4.75
61 | Cn1c(CN2CCCCC2)nnc1C1CCCN(c2ccncc2F)C1 (stereo not drawn) | -0.37
62 | O=C(c1ccc[nH]1)N1CCC(c2nccn2Cc2ccncc2)CC1 | -16.8
63 | CCNC(=O)[C@@H]1C[C@@H](NC(=O)c2cccnc2O)CN1Cc1ccsc1 | -5.39
64 | Cc1cc(C)n(CC2CN(CC(=O)NC3(C#N)CCCC3)CCO2)n1 (stereo not drawn) | -2.49
65 | COc1c(C)cnc(CN2CCC(N(C)C(=O)C3CC3)CC2)c1C | -2.74
66 | Cc1nn(C)c(C)c1C1COCCN1C(=O)c1cc(F)ccc1F (stereo not drawn) | 3.38

Row | SMILES | cytotoxicity at 10 µM [%]
67 | O=C(O)c1c[nH]c2cc(NS(=O)(=O)c3ccc(Cl)cc3F)ccc12 | -1.2
68 | O=C(NCCNc1ncccn1)C1CCN(C(=O)c2ccoc2)CC1 | -12.6
69 | CC(c1nc(C2CC2)no1)N1CCN(CCCN2CCCC2=O)CC1 (stereo not drawn) | -13.4
70 | Cc1n[nH]c(C)c1C1COCCN1C(=O)c1n[nH]c2ccccc12 (stereo not drawn) | -3.63
71 | Cc1nc(C2CCCN(C(=O)c3ccc(Cl)cn3)C2)no1 (stereo not drawn) | -10.4
72 | CCc1nc(CN2CCN(C(=O)N3CCCCC3)CC2)cs1 | -16
73 | Cc1csc(C2CCCN(C(=O)c3c(C)nn4cccnc34)C2)n1 (stereo not drawn) | -10.4
74 | CN(C)C(=O)CN1CCN(C(=O)c2cnn(-c3ccccc3Cl)c2)CC1 | -3.67
75 | CC(Cn1cccn1)NCc1csc(COc2ccccc2)n1 (stereo not drawn) | -8.51
76 | COc1ccc(Cl)cc1C(=O)N1CCCC(c2cc(C)[nH]n2)C1 (stereo not drawn) | -10.1
77 | CNC(=O)c1ccc(CNC(=O)NCCN(C)C2CCCC2)cc1 | -7.66
78 | CCOc1ncccc1NC(=O)NC1CCCN(S(C)(=O)=O)C1 (stereo not drawn) | -3.62
79 | COc1ccc(CC(=O)N2CCCCC2Cn2cc(C)cn2)cc1F (stereo not drawn) | -14.1
80 | COc1c(C2CCCN2C(=O)c2ccc3[nH]cnc3c2)c(C)nn1C (stereo not drawn) | -8.04
81 | Cc1oc(-c2ccco2)nc1CC(=O)N1CCN(CC(C)O)CC1 (stereo not drawn) | -11.4
82 | Cc1nc(CN2CCCC(N(C)Cc3cnc(C)s3)C2)no1 (stereo not drawn) | 2.76
83 | O=C(Cc1cccc(F)c1)NCCNCc1cccc(O)c1 | -9.5
84 | O=C(NCCc1ccccn1)C1=NN(c2ccccc2)C(=O)CN1 | -1.96
85 | CCn1cnnc1C1CCN(C(=O)c2ccc(Cl)s2)CC1 | -12.2
86 | O=C(c1n[nH]c2ccccc12)N1CCCC1c1noc(C2CC2)n1 (stereo not drawn) | -10.8
87 | CC(=O)NC1CCCN(C(=O)c2ccc(Br)cc2O)C1 (stereo not drawn) | -10.4
88 | CCOc1ccccc1-c1noc(CN2CC(n3cccn3)C2)n1 | -2.79

Row | SMILES | cytotoxicity at 10 µM [%]
89 | CC(=O)NCC(=O)N1CCc2c(CNc3ncccn3)cncc2C1 | 1.59
90 | O=C1[C@H]2CN(C3CCOCC3)C[C@H]2CN1Cc1ccncc1 | -124
91 | Cc1cc(CN2C[C@@H]3COC[C@]3(CNC(=O)c3ccsc3)C2)no1 | 1.41
92 | O=C(NCC1CC1)[C@H]1C[C@@H]2[C@@H](C1)OCCN2Cc1cccnc1 | 4.09
93 | CCN1C(=O)C2(CCN(CCN(C)C)CC2)c2ccccc21 | -112
94 | CN(C)CCOCC1CN(Cc2ccccn2)Cc2nnn(C)c21 (stereo not drawn) | 5.5
95 | O=C(c1ncccn1)N1CCC[C@]2(C[C@@H](Oc3ncccc3F)CO2)C1 | -4.28
96 | c1ccc(CN2CC[C@@H]3[C@@H](CO[C@@H]3CNc3ncccn3)C2)nc1 | -4.09
97 | O=C(NCC1CC1)C1CN(Cc2ccncc2)Cc2ccnn2C1 (stereo not drawn) | -0.902
98 | CCc1ccc(CN2CCCn3c(nc(Cn4ccnc4)cc3=O)C2)o1 | 4.29
99 | CN1CCC2(CCCN(c3nccc(C(F)(F)F)n3)C2)CC1 | 4.14
100 | CCn1ncc2c1C(COC)CN(Cc1ccc(F)cc1)C2 (stereo not drawn) | 12.4
101 | O=C(N1CCOCC1)N1CCc2ncnc(NC3CCC3)c2CC1 | -1.92
102 | CC(=O)N1CC(=O)N(c2ccsc2)CC12CCN(Cc1ccccn1)C2 (stereo not drawn) | 13
103 | O=C(c1ccsc1)N1CCO[C@@H]2CN(Cc3cccs3)C[C@@H]2C1 | -133
104 | Cc1csc(CN2C[C@@H]3COC[C@]3(COCC(=O)N(C)C)C2)n1 | 0.851
105 | Cc1ccc(O[C@@H]2C[C@H]3CN(C(=O)c4cccnc4)CCN3C2)cc1 | 1.06
106 | COc1ncccc1CN1C[C@@H]2COC[C@]2(COc2cccnc2)C1 | -0.182
107 | Cc1cccc(C(=O)N2C[C@@H]3C(CC(=O)N4CCCC4)[C@@H]3C2)n1 (stereo partly drawn) | 1.82
108 | COc1ccc(C2c3c(n[nH]c3C)N=C3COC(=O)C32)cc1OC (stereo not drawn) | 7.98
